Measured values published in ChEMBL document CHEMBL2311478, “Macrolactonolides: a novel class of anti-inflammatory compounds” (Bioorg Med Chem, 2013).
pEC50: −log10 of the molar value. Activity calls are given as the source filed them. No cut-off for these calls is given here.

Columns and labels:
Glucocorticoid receptor [1] = target: T1, Glucocorticoid receptor (Homo sapiens, UniProt P04150); assay: Displacement of [3H]-dexamethasone human glucocorticoid receptor alpha expressed in 293 MSR cells after 60 mins by scintillation counting; type: cell-based
T1 sequence (P04150 whole entry): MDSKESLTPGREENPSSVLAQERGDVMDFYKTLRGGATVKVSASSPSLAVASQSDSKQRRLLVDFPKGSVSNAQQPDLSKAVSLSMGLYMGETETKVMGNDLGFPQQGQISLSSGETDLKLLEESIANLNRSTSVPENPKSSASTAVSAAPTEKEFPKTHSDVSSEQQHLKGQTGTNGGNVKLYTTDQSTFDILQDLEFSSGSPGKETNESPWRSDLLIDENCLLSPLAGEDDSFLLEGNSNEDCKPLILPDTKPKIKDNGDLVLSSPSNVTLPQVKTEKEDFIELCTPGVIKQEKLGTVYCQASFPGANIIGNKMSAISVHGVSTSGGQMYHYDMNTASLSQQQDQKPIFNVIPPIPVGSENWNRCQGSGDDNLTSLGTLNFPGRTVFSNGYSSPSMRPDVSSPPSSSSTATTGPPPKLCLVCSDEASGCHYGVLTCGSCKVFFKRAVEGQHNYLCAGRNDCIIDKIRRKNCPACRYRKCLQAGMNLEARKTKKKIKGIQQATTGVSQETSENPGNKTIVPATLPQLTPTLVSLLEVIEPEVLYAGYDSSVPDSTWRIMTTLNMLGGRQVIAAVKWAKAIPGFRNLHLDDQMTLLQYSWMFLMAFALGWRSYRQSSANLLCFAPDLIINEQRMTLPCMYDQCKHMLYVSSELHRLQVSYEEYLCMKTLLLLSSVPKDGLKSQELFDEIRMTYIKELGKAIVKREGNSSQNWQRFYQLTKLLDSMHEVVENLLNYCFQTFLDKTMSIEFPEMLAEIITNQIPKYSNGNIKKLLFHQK

Glucocorticoid receptor [2] = target: T1, Glucocorticoid receptor; assay: Binding affinity to glucocorticoid receptor (unknown origin) by fluorescence polarization competitive binding assay
Rattus norvegicus [3] = assay: Antiinflammatory activity against ovalbumin-induced airway allergic Brown-Norway rat model assessed as decrease of eosinophils in bronchoalveolar lavage fluid at 11 mg/kg administered intranasally as dry powder measured on day 29 after ovalbumin challenge (reference value: 53.1%); type: functional, Lung; set-up: scale not given: the % may be the effect or the level left
Rattus norvegicus [4] = assay: Antiinflammatory activity against ovalbumin-induced airway allergic Brown-Norway rat model assessed as decrease of macrophages in bronchoalveolar lavage fluid at 11 mg/kg administered intranasally as dry powder measured on day 29 after ovalbumin challenge; type: functional, organism-based; set-up: dose 11 mg/kg; conditions: Lung
Rattus norvegicus [5] = assay: Antiinflammatory activity against ovalbumin-induced airway allergic Brown-Norway rat model assessed as decrease of neutrophils in bronchoalveolar lavage fluid at 11 mg/kg administered intranasally as dry powder measured on day 29 after ovalbumin challenge; type: functional, organism-based; set-up: dose 11 mg/kg
[6] = Drug uptake in mouse J774A1 cells at 10 uM after 3 hrs by LC-MS/MS method; type: ADME, cell-based; conditions: j774.a1, 3 h
Procedure, shortened: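 Uptake in J774A.1 macrophages seeded two days before at 2 × 10^5 cells/well. Cells were exposed to 10 µM compound for 3 h in DMEM/25 mM Hepes without supplements, washed with ice-cold PBS and lysed in 0.5% Triton X-100. Lysate was measured by LC–MS/MS, using a cell volume of 1.68 µL per 10^6 cells. Result is the I/E ratio, with E taken as 10 µM.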

[7] = Drug uptake in mouse J774A1 cells assessed as compound retention at 10 uM after 3 hrs by LC-MS/MS method; type: ADME, cell-based; conditions: j774.a1, 3 h
Procedure, shortened: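 J774A.1 cells were loaded with 10 µM compound for 3 h in DMEM/25 mM Hepes, then incubated 3 h in fresh medium. Cells were washed, lysed in 0.5% Triton X-100 and analysed by LC–MS/MS. Retention is the percentage of the initially accumulated amount remaining. Triplicates, mean ± SD from one representative experiment.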

SMILES | pEC50 (Glucocorticoid receptor [1]) | pEC50 (Glucocorticoid receptor [2]) | also measured
CC[C@H]1OC(=O)[C@H](C)[C@@H](O)[C@H](C)[C@@H](O[C@@H]2O[C@H](C)C[C@H](N(C)C)[C@H]2O)[C@](C)(O)C[C@@H](C)CN(CCCNC(=O)[C@@]2(O)[C@H](C)C[C@H]3[C@@H]4CCC5=CC(=O)CC[C@]5(C)[C@H]4[C@@H](O)C[C@@]32C)[C@H](C)[C@@H](O)[C@]1(C)O | < 4.60 | 5.21 | –
CC[C@H]1OC(=O)[C@H](C)[C@@H](O[C@H]2C[C@@](C)(OC)[C@@H](O)[C@H](C)O2)[C@H](C)[C@@H](O[C@@H]2O[C@H](C)C[C@H](N(C)C)[C@H]2O)[C@](C)(O)C[C@@H](C)CN(CCCNC(=O)[C@H]2[C@H](C)C[C@H]3[C@@H]4C[C@H](F)C5=CC(=O)C=C[C@]5(C)[C@@]4(F)[C@@H](O)C[C@@]32C)[C@H](C)[C@@H](O)[C@]1(C)O | 6.28 | 7.05 | –
CC[C@H]1OC(=O)[C@H](C)[C@@H](O[C@H]2C[C@@](C)(OC)[C@@H](O)[C@H](C)O2)[C@H](C)[C@@H](O[C@@H]2O[C@H](C)C[C@H](N(C)C)[C@H]2O)[C@](C)(O)C[C@@H](C)CN(CCCNC(=O)[C@@]2(O)CC[C@H]3[C@@H]4CCC5=CC(=O)CC[C@]5(C)[C@H]4[C@@H](O)C[C@@]32C)[C@H](C)[C@@H](O)[C@]1(C)O | < 4.60 | < 5.00 | –
CC[C@H]1OC(=O)[C@H](C)[C@@H](O[C@H]2C[C@@](C)(OC)[C@@H](O)[C@H](C)O2)[C@H](C)[C@@H](O[C@@H]2O[C@H](C)C[C@H](N(C)C)[C@H]2O)[C@](C)(O)C[C@@H](C)CN(CCCNC(=O)[C@@]2(O)[C@H](C)C[C@H]3[C@@H]4CCC5=CC(=O)C=C[C@]5(C)[C@@]4(F)[C@@H](O)C[C@@]32C)[C@H](C)[C@@H](O)[C@]1(C)O | 4.64 | 5.68 | –
CC[C@H]1OC(=O)[C@H](C)[C@@H](O[C@H]2C[C@@](C)(OC)[C@@H](O)[C@H](C)O2)[C@H](C)[C@@H](O[C@@H]2O[C@H](C)C[C@H](N(C)C)[C@H]2O)[C@](C)(O)C[C@@H](C)CN(CCCNC(=O)[C@@]2(O)C(C)C[C@H]3[C@@H]4CCC5=CC(=O)C=C[C@]5(C)[C@@]4(Cl)[C@@H](O)C[C@@]32C)[C@H](C)[C@@H](O)[C@]1(C)O (single isomer, unassigned) | < 4.60 | < 5.00 | –
CC[C@H]1OC(=O)[C@H](C)[C@@H](O)[C@H](C)[C@@H](O[C@@H]2O[C@H](C)C[C@H](N(C)C)[C@H]2O)[C@](C)(O)C[C@@H](C)CN(CCCNC(=O)[C@@]2(O)[C@H](C)C[C@H]3[C@@H]4C[C@H](F)C5=CC(=O)C=C[C@]5(C)[C@@]4(Cl)[C@@H](O)C[C@@]32C)[C@H](C)[C@@H](O)[C@]1(C)O | 5.77 | 6.46 | –
CCC(=O)OCC(=O)[C@@]1(OC(=O)CC)[C@@H](C)C[C@H]2[C@@H]3CCC4=CC(=O)C=C[C@]4(C)[C@@]3(Cl)[C@@H](O)C[C@@]21C [BECLOMETHASONE DIPROPIONATE] | – | – | Activity (Rattus norvegicus [3]): 43%; Activity (Rattus norvegicus [4]): inactive; Activity (Rattus norvegicus [5]): inactive
CC[C@H]1OC(=O)[C@H](C)[C@@H](O[C@H]2C[C@@](C)(OC)[C@@H](O)[C@H](C)O2)[C@H](C)[C@@H](O[C@@H]2O[C@H](C)C[C@H](N(C)C)[C@H]2O)[C@](C)(O)C[C@@H](C)CN(CCCNC(=O)[C@@]2(O)[C@H](C)C[C@H]3[C@@H]4C[C@H](F)C5=CC(=O)C=C[C@]5(C)[C@@]4(F)[C@@H](O)C[C@@]32C)[C@H](C)[C@@H](O)[C@]1(C)O | < 4.60 | 6.04 | –
C[C@@H]1C[C@H]2[C@@H]3CCC4=CC(=O)C=C[C@]4(C)[C@@]3(F)[C@@H](O)C[C@]2(C)[C@H]1C(=O)CO [DESOXIMETASONE] | – | – | Drug uptake [6]: Not Active; Drug uptake [7]: Not Active
CC[C@H]1OC(=O)[C@H](C)[C@@H](O[C@H]2C[C@@](C)(OC)[C@@H](O)[C@H](C)O2)[C@H](C)[C@@H](O[C@@H]2O[C@H](C)C[C@H](N(C)C)[C@H]2O)[C@](C)(O)C[C@@H](C)CN(CCCNC(=O)[C@@]2(O)[C@H](C)C[C@H]3[C@@H]4C[C@H](F)C5=CC(=O)C=C[C@]5(C)[C@@]4(Cl)[C@@H](O)C[C@@]32C)[C@H](C)[C@@H](O)[C@]1(C)O | 5.42 | 5.82 | –
CC[C@H]1OC(=O)[C@H](C)[C@@H](O)[C@H](C)[C@@H](O[C@@H]2O[C@H](C)C[C@H](N(C)C)[C@H]2O)[C@](C)(O)C[C@@H](C)CN(CCCNC(=O)[C@@]2(O)[C@H](C)C[C@H]3[C@@H]4C[C@H](F)C5=CC(=O)C=C[C@]5(C)[C@@]4(F)[C@@H](O)C[C@@]32C)[C@H](C)[C@@H](O)[C@]1(C)O | 5.47 | 6.16 | –
CC[C@H]1OC(=O)[C@H](C)[C@@H](O)[C@H](C)[C@@H](O[C@@H]2O[C@H](C)C[C@H](N(C)C)[C@H]2O)[C@](C)(O)C[C@@H](C)CN(CCCNC(=O)[C@@]2(O)[C@H](C)C[C@H]3[C@@H]4C[C@H](F)C5=CC(=O)C=C[C@]5(C)[C@H]4[C@@H](O)C[C@@]32C)[C@H](C)[C@@H](O)[C@]1(C)O | 5.23 | 6.26 | –
CC[C@H]1OC(=O)[C@H](C)[C@@H](O[C@H]2C[C@@](C)(OC)[C@@H](O)[C@H](C)O2)[C@H](C)[C@@H](O[C@@H]2O[C@H](C)C[C@H](N(C)C)[C@H]2O)[C@](C)(O)C[C@@H](C)CN(CCCNC(=O)[C@H]2CC[C@H]3[C@@H]4CCC5=CC(=O)CC[C@]5(C)[C@H]4[C@@H](O)C[C@]23C)[C@H](C)[C@@H](O)[C@]1(C)O | < 4.60 | < 5.00 | –
CC[C@H]1OC(=O)[C@H](C)[C@@H](O)[C@H](C)[C@@H](O[C@@H]2O[C@H](C)C[C@H](N(C)C)[C@H]2O)[C@](C)(O)C[C@@H](C)CN(CCCNC(=O)[C@H]2[C@H](C)C[C@H]3[C@@H]4CCC5=CC(=O)C=C[C@]5(C)[C@@]4(F)[C@@H](O)C[C@@]32C)[C@H](C)[C@@H](O)[C@]1(C)O | < 4.60 | 5.55 | –
CC[C@H]1OC(=O)[C@H](C)[C@@H](O[C@H]2C[C@@](C)(OC)[C@@H](O)[C@H](C)O2)[C@H](C)[C@@H](O[C@@H]2O[C@H](C)C[C@H](N(C)C)[C@H]2O)[C@](C)(O)C[C@@H](C)CN(CCCNC(=O)[C@@]2(O)[C@H](C)C[C@H]3[C@@H]4C[C@H](F)C5=CC(=O)C=C[C@]5(C)[C@H]4[C@@H](O)C[C@@]32C)[C@H](C)[C@@H](O)[C@]1(C)O | < 4.60 | 5.84 | –
C[C@@H]1C[C@H]2[C@@H]3CCC4=CC(=O)C=C[C@]4(C)[C@@]3(F)[C@@H](O)C[C@]2(C)[C@@]1(O)C(=O)CO [DEXAMETHASONE] | – | – | Drug uptake [6]: Not Active; Drug uptake [7]: Not Active
CC[C@H]1OC(=O)[C@H](C)[C@@H](O[C@H]2C[C@@](C)(OC)[C@@H](O)[C@H](C)O2)[C@H](C)[C@@H](O[C@@H]2O[C@H](C)C[C@H](N(C)C)[C@H]2O)[C@](C)(O)C[C@@H](C)CN(CCCNC(=O)[C@@]2(O)CC[C@H]3[C@@H]4CCC5=CC(=O)C=C[C@]5(C)[C@H]4[C@@H](O)C[C@@]32C)[C@H](C)[C@@H](O)[C@]1(C)O | < 4.60 | < 5.00 | –
